# eIF4H inh: inhibitors of RNA binding by human eIF4H; eIF4H fluorescence polarization binding assay; inhibition, % at 35 µM; 290,000 compounds, 0.94% hits;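 also: calls also rest on retests at 20 µM and on dose response follow-up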
# PABP FP inh: PABP-poly(A) binding inhibition; AID 2014; PABP-poly(A) RNA binding, fluorescence polarization; 290,000 compounds, 1% hits; P11940; calls only at 35 µM;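 also: calls also rest on retests at 20 µM and on dose response follow-up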
# HCV core dimer: blocks dimerization of HCV core protein; TR-FRET GST/Flag-core106 dimerization, 1536-well; inhibition, % at 5 µM; 300,000 compounds, 0.33% hits; AID 1899;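 active = inhibition above the mean of all tested compounds plus 3 SD, set per screening campaign, cut at about 45% in these data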
#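 System – GST-tagged and Flag-tagged HCV core protein residues 1-106 · Repeats – one well for each compound · Technique – TR-FRET 671 and 617 nm emission · Doses – one concentration, 5 µM, in 0.5% DMSO · Times – 4 h, 22.5 °C incubation · Also added – Eu donor and XL665 acceptor anti-tag antibodies · Measure – percent inhibition of core106 dimerization signal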
# MLLE-PAM2 inh: inhibitors of microRNA-mediated deadenylation, human PABP1 MLLE binding; 360,000 compounds, 0.36% hits; inhibition, % at 20 µM; P11940; GST-MLLE / FITC-PAM2 fluorescence polarization; in the data active = inhibition above about 35%, passing the limit was not always enough;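 also: plate controls were DMSO wells with GST-MLLE for no effect and wells lacking GST-MLLE protein for full effect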
# UBC9 SUMO inh: SUMOylation inhibition. AID 2006. inhibition, % at 35 µM. HTRF SUMOylation assay, SAE1/SAE2 + UBC9, in vitro. 290,000 compounds, 0.36% hits; in the data active = inhibition above about 50%, passing the limit was not always enough; inconclusive = no clear call, values can overlap the other calls
# Target sequence (P63279 whole entry, looked up): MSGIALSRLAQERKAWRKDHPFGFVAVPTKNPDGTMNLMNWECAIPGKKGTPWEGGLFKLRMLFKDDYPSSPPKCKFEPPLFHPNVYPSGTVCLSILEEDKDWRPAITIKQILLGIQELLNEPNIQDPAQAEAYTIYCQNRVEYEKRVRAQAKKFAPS
# eIF4E-4G inh: inhibitors of eIF4E and eIF4G interaction in translation initiation. P63073+Q04637. TR-FRET eIF4E-eIF4GI(517-606) binding, 2 h. inhibition, % at 21.7 µM. 220,000 compounds, 0.37% hits. AID 782;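 active = inhibition above about 30%, limit read from the data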;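 also: 0% = full FRET control wells and 100% = background wells lacking eIF4GI fragment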
# * = called active by the depositor; i = inactive; ? = inconclusive; / = no result shown; + = active, no number. Compounds with a hit are over-represented: about 1.8% of the library has one in this group of screens. Unless noted, no rule for the calls is given here.
SMILES,eIF4H inh,PABP FP inh,HCV core dimer,MLLE-PAM2 inh,UBC9 SUMO inh,eIF4E-4G inh
CC(C)CCNC(=O)C(C)N(C(=O)c1snc(C(N)=O)c1N)c1cnc2ccccc2c1 (stereo not drawn),5,+,6,-4,14,2
CCc1ccc(-c2cc(C(=O)NN3CCOCC3)c3ccccc3n2)cc1,0,i,-1,0,3,8
c1cnc2ccc(C(c3nnnn3C3CCCC3)N3CCN(c4nc5ccccc5s4)CC3)cc2c1 (stereo not drawn),+,+,21,-7,-25,-27
COC1Cc2ccccc2N(C(N)=O)c2ccccc21 (stereo not drawn),/,/,-5,6,/,/
CC1CN(C(=S)c2cccc([N+](=O)[O-])c2)CC(C)O1 (stereo not drawn),-1,i,-3,39*,12,4
O=c1c2ccccc2c(C=Nc2ccccc2O)c(O)n1-c1nccs1,116,+,0,-67,14,0
Cc1ccc(-c2cc(-c3ccco3)c3c(N)c(C(=O)NN)oc3n2)cc1,?,?,15,-43,55*,-2
Cc1ccc(C(=O)NCC(=O)NCC(=O)OCc2ccc(F)cc2)cc1,-5,i,0,-9,-6,2
COc1ccc(NC(C)C(=O)Nc2ccc(C(C)(C)C)cc2)cc1Cl (stereo not drawn),-11,i,0,-16,-28,4
O=C1N/C(=C/c2cccn2-c2ccc(F)cc2)C(=O)N1Cc1ccccc1,-8,i,9,-11,27,-2
CN(C)C(=O)c1ccc(NC(=O)CSc2nnc(-c3cccs3)n2N)cc1,/,/,/,-28,/,/
O=C1Nc2ccc(S(=O)(=O)NCc3ccccn3)c3cccc1c23,14,i,/,-15,47,-2
Cc1cc(NC(=O)CSc2nnc(NCc3ccccc3)s2)no1,-8,i,-1,-38,0,94*
O=C(COC(=O)/C=C/c1ccc2ccccc2n1)NNC(=O)c1ccc([N+](=O)[O-])cc1,/,/,/,-3,/,/
COc1ccccc1NS(=O)(=O)c1cccc(NS(=O)(=O)c2cc(C(=O)O)ccc2OC)c1,/,/,/,12,/,/
COc1ccc(NCC(=O)N/N=C/C=C/c2ccccc2[N+](=O)[O-])cc1,-2,+,-4,12,2,3
CCCCn1c(N)c(C(=S)NC(=O)CC(C)(C)C)c(=O)n(C)c1=O,-1,i,10,48*,16,-9
CCOC(=O)c1nc(Nc2ccc(C)cc2)c2ccccc2n1,13,i,-3,60*,12,1
Cc1ccccc1NC(=O)CSc1ccsc1[N+](=O)[O-],?,+,42,7,14,23
O=C(NC(=S)NC1CCCCC1)c1ccccc1[N+](=O)[O-],-9,i,6,19,2,/
Cc1cc([N+](=O)[O-])ccc1NC(=O)CSc1nccc(=O)[nH]1,-4,i,-5,10,-6,5
COC(=O)c1ccccc1NC(=O)COC(=O)c1ccco1,11,i,2,0,10,0
O=C(O)c1ccc(Cn2cnc3cccnc32)cc1,55,i,6,43*,8,/
COc1cccc(C(=O)N(C)CC2CCN(CCc3cccc(C(F)(F)F)c3)CC2)c1,10,i,4,2,5,/
CCNc1nc(NC(C)C)nc(Oc2ccc(=O)n(C)n2)n1,2,i,0,-9,-8,65*
SMILES,eIF4H inh,PABP FP inh,HCV core dimer,MLLE-PAM2 inh,UBC9 SUMO inh,eIF4E-4G inh
COc1cccc(CC2(CO)CCCN(Cc3sc(N4CCCC4)nc3Cl)C2)c1 (stereo not drawn),56*,+,2,28,3,-5
Cc1ccc(Sc2nnc(Cc3ccccc3)c3ccccc23)cc1,-16,i,11,22,-3,/
CN(CCC1CCOCC1)C(=O)C1CCC(=O)N(CCc2ccccc2)C1 (stereo not drawn),-12,i,-2,6,9,/
CCc1nnc(NC(=O)c2ccc(Cl)c(S(=O)(=O)N3CCc4ccccc43)c2)s1,-2,i,51*,-26,29,-14
Cc1ccc(NC(=O)CN(C)C(=O)CNC(=O)c2sc3ccccc3c2Cl)cc1,/,/,4,-3,/,/
O=C(NNC(=O)c1cc(-c2ccco2)nc2ccccc12)c1ccccc1,24,i,8,12,41,4
Cc1ccc(NS(=O)(=O)c2cc(NC(=O)C(C)Oc3ccccc3)ccc2C)c(C)c1 (stereo not drawn),-5,i,1,-4,-24,-2
CCCn1c(=O)c2sccc2n2c(CCCC(=O)NCc3ccco3)nnc12,78*,+,10,-1,15,/
